Laboratory results as given in ChEMBL document CHEMBL3217641, “Structure-function study of gemini derivatives with two different side chains at C-20, Gemini-0072 and Gemini-0097” (Medchemcomm, 2011).

Assays:
Vitamin D3 receptor A = biological target: T1, Vitamin D3 receptor A (Danio rerio, UniProt Q9PTN2); assay: Agonist activity at zebrafish gal4-VDR LBD expressed in human MCF7 cells by luciferase reporter gene based transactivation assay; assay type: cell-based
T1 sequence (Q9PTN2 whole entry): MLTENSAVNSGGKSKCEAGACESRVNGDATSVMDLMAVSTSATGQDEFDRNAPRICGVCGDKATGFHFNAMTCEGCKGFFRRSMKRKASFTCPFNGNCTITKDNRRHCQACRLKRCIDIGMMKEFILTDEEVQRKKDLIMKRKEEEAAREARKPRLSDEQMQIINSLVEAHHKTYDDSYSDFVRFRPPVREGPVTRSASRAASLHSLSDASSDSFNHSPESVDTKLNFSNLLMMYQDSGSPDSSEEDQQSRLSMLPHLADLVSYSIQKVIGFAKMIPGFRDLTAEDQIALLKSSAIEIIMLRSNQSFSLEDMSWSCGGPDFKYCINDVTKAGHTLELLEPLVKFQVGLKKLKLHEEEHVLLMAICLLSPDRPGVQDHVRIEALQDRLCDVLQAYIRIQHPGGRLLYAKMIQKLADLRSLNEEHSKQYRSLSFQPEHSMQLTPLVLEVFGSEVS
Procedure, shortened: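 MCF-7 cells (10^5/well) were grown overnight in phenol red-free DMEM with 10% charcoal-treated FBS and 0.6 μg/ml insulin. They were transfected with jetPEI using Gal4DBD-zVDR(156–453) (25 ng), ptk-LUC reporter (250 ng) and β-galactosidase control (50 ng). After 10 h, ligand at 0.1–100 nM or DMSO solvent was added. After 24 h, luciferase was read, normalized to β-gal, in triplicate.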

[1] = Antiproliferative activity against ER positive human MCF10AT1 cells after 3 days by [3H]thymidine uptake assay; assay type: functional
[2] = Antiproliferative activity against ER positive human MCF10CA1a cells after 3 days by [3H]thymidine uptake assay; assay type: functional
[3] = Antiproliferative activity against ER positive human MCF10AT1 cells after 3 days by [3H]thymidine uptake assay relative to 1alpha,25(OH)2D3; assay type: functional
[4] = Antiproliferative activity against ER positive human MCF10CA1a cells after 3 days by [3H]thymidine uptake assay relative to 1alpha,25(OH)2D3; assay type: functional
[5] = Antiproliferative activity against ER negative human MCF10DCIS.com cells after 3 days by [3H]thymidine uptake assay
[6] = Antiproliferative activity against ER negative human MCF10DCIS.com cells after 3 days by [3H]thymidine uptake assay relative to 1alpha,25(OH)2D3
[7] = biological target: T2, Vitamin D3 receptor A (Danio rerio) (UniProt Q9PTN2); assay: Agonist activity at zebrafish gal4-VDR LBD expressed in human MCF7 cells by luciferase reporter gene based transactivation assay relative to 1alpha,25(OH)2D3; assay type: cell-based; conditions: tested as the 2H-labelled form
T2 sequence (whole entry): T1 sequence (Q9PTN2 whole entry)
Procedure, shortened: (§1)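 Transient transfection of MCF-7 cells (10^5/well, grown overnight in phenol red-free DMEM with 10% charcoal-treated FBS, gentamicin, insulin) with Gal4DBD-zVDR(156–453), ptk-LUC reporter, β-galactosidase control and carrier plasmid via jetPEI. After 10 h, ligands at 0.1, 1, 10, 100 nM versus DMSO solvent for 24 h. Luciferase normalized to β-galactosidase; triplicates, mean and S.D.; EC50 derived.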

[8] = biological target: T2, Vitamin D3 receptor A (Danio rerio); assay: Agonist activity at zebrafish gal4-VDR LBD expressed in human MCF7 cells by luciferase reporter gene based transactivation assay relative to parental gemini; assay type: cell-based; conditions: tested as the 2H-labelled form; procedure, shortened: as §1

Row | EC50 (Vitamin D3 receptor A) [pM] | fold change (FC) [7] | fold change (FC) [8] | Compound | IC50 [1] [pM] | IC50 [2] [pM] | fold change (FC) [3] | fold change (FC) [4] | IC50 [5] [pM] | fold change (FC) [6]
1 | 250 |  |  | [2H]C([2H])([2H])C(O)(CCC[C@H](CC#CC(O)(C(F)(F)F)C(F)(F)F)[C@H]1CC[C@H]2/C(=C/C=C3C[C@H](O)C[C@@H](O)C3)CCC[C@]12C)C([2H])([2H])[2H] | 510 | 150 | 10 | 10 | 360 | 10
2 |  | 36 | 8 | CC(C)(O)CCC[C@@H](CC#CC(O)(C(F)(F)F)C(F)(F)F)[C@H]1CC[C@H]2/C(=C/C=C3C[C@H](O)C[C@@H](O)C3)CCC[C@]12C |  |  |  |  |  | 
3 | 150 |  |  | [2H]C([2H])([2H])C(O)(CCC[C@@H](CC#CC(O)(C(F)(F)F)C(F)(F)F)[C@H]1CC[C@H]2/C(=C/C=C3C[C@H](O)C[C@@H](O)C3)CCC[C@]12C)C([2H])([2H])[2H] | 230 | 90 | 10 | 10 | 230 | 10
4 | 1200 |  |  | C=C1/C(=C\C=C2/CCC[C@]3(C)[C@@H](C(CCCC(C)(C)O)CCCC(C)(C)O)CC[C@@H]23)C[C@H](O)C[C@H]1O |  |  |  |  |  | 
5 |  | 22 | 5 | CC(C)(O)CCC[C@H](CC#CC(O)(C(F)(F)F)C(F)(F)F)[C@H]1CC[C@H]2/C(=C/C=C3C[C@H](O)C[C@@H](O)C3)CCC[C@]12C |  |  |  |  |  | 
